# Columns and labels:
# [1] = Drug concentration in male albino rat skeletal muscle assessed as radioactivity per gram of tissue at 20 mg/kg administered as single dose via gastric gavage measured after 3 hrs by autoradiographic analysis; type: ADME, organism-based; design: dose 20 mg/kg, dosed compound name [14C]Sunitinib; conditions: in vivo, po
# Rattus norvegicus [2] = assay: Cmax as total radioactivity in female Sprague-Dawley rat plasma at 15 mg/kg, po administered as single dose by LC/MS/MS analysis; type: ADME, organism-based; design: dose 15 mg/kg, dosed compound name [14C]Sunitinib, route oral; conditions: in vivo
# Summary of the method: (§1)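 Single dose of [14C]sunitinib L-malate as free base, 50 µCi/kg. IV dose was 5 mg/kg by tail vein in 5 females. Oral dose was 15 mg/kg by gavage in 3 females and 3 males. Total radioactivity was by scintillation counting. […] Cmax was read from raw data, t½ by log-linear regression, AUC by linear trapezoidal rule.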
# Liver [3] = assay: Drug concentration in female albino rat liver assessed as radioactivity per gram of tissue at 20 mg/kg administered as single dose via gastric gavage measured after 24 hrs by autoradiographic analysis; type: ADME, organism-based; design: dose 20 mg/kg, dosed compound name [14C]Sunitinib; conditions: in vivo, po
# Summary of the method: (§2)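 Sprague Dawley albino rats, ca 7-8 weeks old, dosed once by gastric gavage with [14C]sunitinib L-malate (15 mg freebase/kg, 100 µCi/kg). One male and one female killed by CO2 at 3, 6, 24, 72 and 168 h. Carcasses frozen in solid CO2/hexane, embedded and cut into 30 µm sagittal sections, then freeze-dried. Radioactivity quantified by whole-body autoradiography against standards by regression, background subtracted.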
# [4] = Drug concentration in male albino rat salivary gland assessed as radioactivity per gram of tissue at 20 mg/kg administered as single dose via gastric gavage measured after 3 hrs by autoradiographic analysis; type: ADME, organism-based; design: dose 20 mg/kg, dosed compound name [14C]Sunitinib; conditions: in vivo, po
# Rattus norvegicus [5] = assay: Apparent terminal half life as total radioactivity in male Sprague-Dawley rat plasma at 15 mg/kg, po administered as single dose by LC/MS/MS analysis; type: ADME, organism-based; design: dose 15 mg/kg, dosed compound name [14C]Sunitinib, route oral; conditions: in vivo; summary of the method: as §1
# [6] = Drug concentration in female albino rat thyroid gland assessed as radioactivity per gram of tissue at 20 mg/kg administered as single dose via gastric gavage measured after 3 hrs by autoradiographic analysis; type: ADME, organism-based; design: dose 20 mg/kg, dosed compound name [14C]Sunitinib; conditions: in vivo, po
# Homo sapiens [7] = assay: Cmax as total radioactivity in human plasma at 50 mg, po administered as single dose measured up to 24 hrs by LC/MS/MS analysis; type: ADME, organism-based; design: dose 50 mg, dosed compound name [14C]Sunitinib, route oral; conditions: in vivo
# Summary of the method: (§3)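 Open-label phase I study in 8 subjects given one 50 mg oral dose of [14C]sunitinib (100 µCi). Plasma total radioactivity was counted by scintillation on triplicate 0.25 mL aliquots. Sunitinib was quantified by LC-MS-MS. Noncompartmental analysis: Cmax read directly, terminal t½ = ln(2)/slope of the log-concentration regression, AUC by linear trapezoidal rule to the last detectable concentration.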
# Stomach = assay: Drug concentration in male Lister Hooded pigmented rat stomach assessed as radioactivity per gram of tissue at 20 mg/kg administered as single dose via gastric gavage measured after 24 hrs by autoradiographic analysis; type: ADME, organism-based; design: dose 20 mg/kg, dosed compound name [14C]Sunitinib; conditions: in vivo, po
# [8] = Drug concentration in female albino rat bladder assessed as radioactivity per gram of tissue at 20 mg/kg administered as single dose via gastric gavage measured after 72 hrs by autoradiographic analysis; type: ADME, organism-based, Urinary bladder; design: dose 20 mg/kg, dosed compound name [14C]Sunitinib; conditions: in vivo, po
# Summary of the method: (§4)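 Sprague Dawley (albino) rats, ca 7-8 weeks old, received a single gastric-gavage dose of [14C]sunitinib L-malate at 20 mg/kg (15 mg freebase/kg, 100 µCi/kg). One animal per sex killed by CO2 at 3, 6, 24, 72 and 168 h, then frozen in CO2/hexane. 30 µm sagittal sections were cut and freeze-dried. Radioactivity per gram quantified by whole-body autoradiography using regression against standards. LOQ 0.04–0.06 µg freebase equiv/g.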
# [9] = Drug concentration in male albino rat testis assessed as radioactivity per gram of tissue at 20 mg/kg administered as single dose via gastric gavage measured after 3 hrs by autoradiographic analysis; type: ADME, organism-based; design: dose 20 mg/kg, dosed compound name [14C]Sunitinib; conditions: in vivo, po
# [10] = Drug concentration in female albino rat eye assessed as radioactivity per gram of tissue at 20 mg/kg administered as single dose via gastric gavage measured after 24 hrs by autoradiographic analysis; type: ADME, organism-based; design: dose 20 mg/kg, dosed compound name [14C]Sunitinib; conditions: in vivo, po; summary of the method: as §2
# [11] = Drug concentration in male albino rat brown fat assessed as radioactivity per gram of tissue at 20 mg/kg administered as single dose via gastric gavage measured after 3 hrs by autoradiographic analysis; type: ADME, organism-based, Brown adipose tissue; design: dose 20 mg/kg, dosed compound name [14C]Sunitinib; conditions: in vivo, po
# Adrenal = assay: Drug concentration in female albino rat adrenal assessed as radioactivity per gram of tissue at 20 mg/kg administered as single dose via gastric gavage measured after 168 hrs by autoradiographic analysis; type: ADME, organism-based; design: dose 20 mg/kg, dosed compound name [14C]Sunitinib; conditions: in vivo, po; summary of the method: as §4
# Cynomolgus monkey [12] = assay: Terminal half life as total radioactivity in female cynomolgus monkey plasma at 6 mg/kg, po administered as single dose by LC/MS/MS analysis; type: ADME, organism-based, Macaca fascicularis; design: dose 6 mg/kg, dosed compound name [14C]Sunitinib, route oral; conditions: in vivo
# Liver [13] = assay: Drug concentration in female albino rat liver assessed as radioactivity per gram of tissue at 20 mg/kg administered as single dose via gastric gavage measured after 3 hrs by autoradiographic analysis; type: ADME, organism-based; design: dose 20 mg/kg, dosed compound name [14C]Sunitinib; conditions: in vivo, po; summary of the method: as §2
# [14] = Drug concentration in female Lister Hooded pigmented rat uveal tract assessed as radioactivity per gram of tissue at 20 mg/kg administered as single dose via gastric gavage measured after 336 hrs by autoradiographic analysis; type: ADME, organism-based; design: dose 20 mg/kg, dosed compound name [14C]Sunitinib; conditions: in vivo, po
# Summary of the method: (§5)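 Lister Hooded (pigmented) rats, ca 7-8 weeks old, acclimated 7 days, given [14C]sunitinib L-malate by gastric gavage at 20 mg/kg (15 mg freebase/kg, 100 µCi/kg). One male and one female killed by CO2 at 24, 72, 168 and 336 h. Carcasses frozen in solid CO2/hexane and embedded in frozen cellulose. 30 µm sagittal cryosections were freeze-dried. Tissue radioactivity measured by quantitative whole-body autoradiography against calibration standards, with background subtracted.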
# Heart = assay: Drug concentration in female albino rat heart assessed as radioactivity per gram of tissue at 20 mg/kg administered as single dose via gastric gavage measured after 24 hrs by autoradiographic analysis; type: ADME, organism-based; design: dose 20 mg/kg, dosed compound name [14C]Sunitinib; conditions: in vivo, po; summary of the method: as §2
# [15] = Drug concentration in male albino rat bladder assessed as radioactivity per gram of tissue at 20 mg/kg administered as single dose via gastric gavage measured after 3 hrs by autoradiographic analysis; type: ADME, organism-based, Urinary bladder; design: dose 20 mg/kg, dosed compound name [14C]Sunitinib; conditions: in vivo, po
# [16] = Drug concentration in female Lister Hooded pigmented rat salivary gland assessed as radioactivity per gram of tissue at 20 mg/kg administered as single dose via gastric gavage measured after 24 hrs by autoradiographic analysis; type: ADME, organism-based; design: dose 20 mg/kg, dosed compound name [14C]Sunitinib; conditions: in vivo, po; summary of the method: as §5
# Lung = assay: Drug concentration in male albino rat lung assessed as radioactivity per gram of tissue at 20 mg/kg administered as single dose via gastric gavage measured after 6 hrs by autoradiographic analysis; type: ADME, organism-based; design: dose 20 mg/kg, dosed compound name [14C]Sunitinib; conditions: in vivo, po
# Homo sapiens [17] = assay: AUC (0 to infinity) as total radioactivity in human plasma at 50 mg, po administered as single dose […] by LC/MS/MS analysis; type: ADME, organism-based; design: dose 50 mg, time infinity, route oral, dosed compound name [14C]Sunitinib; conditions: in vivo; summary of the method: as §3
# [18] = Drug concentration in female albino rat uterus assessed as radioactivity per gram of tissue at 20 mg/kg administered as single dose via gastric gavage measured after 24 hrs by autoradiographic analysis; type: ADME, organism-based; design: dose 20 mg/kg, dosed compound name [14C]Sunitinib; conditions: in vivo, po
# [19] = Drug concentration in female albino rat bone marrow assessed as radioactivity per gram of tissue at 20 mg/kg administered as single dose via gastric gavage measured after 72 hrs by autoradiographic analysis; type: ADME, organism-based; design: dose 20 mg/kg, dosed compound name [14C]Sunitinib; conditions: in vivo, po; summary of the method: as §4
# Small intestine = assay: Drug concentration in male albino rat small intestine assessed as radioactivity per gram of tissue at 20 mg/kg administered as single dose via gastric gavage measured after 24 hrs by autoradiographic analysis; type: ADME, organism-based; design: dose 20 mg/kg, dosed compound name [14C]Sunitinib; conditions: in vivo, po
# Cynomolgus monkey [20] = assay: Total drug recovery in female cynomolgus monkey at 6 mg/kg, po administered as single dose during 0 to 336 hrs by liquid scintillation counting; type: ADME, organism-based, Macaca fascicularis; design: dose 6 mg/kg, dosed compound name [14C]Sunitinib, route oral; conditions: in vivo
compound,measurement,setting,value
CCN(CC)CCNC(=O)c1c(C)[nH]c(/[14CH]=C2\C(=O)Nc3ccc(F)cc32)c1C.O=C(O)C[C@H](O)C(=O)O,Radiolabel recovery,[1],2.92 ugequiv
same,Cmax,Rattus norvegicus [2],2926 ngequiv/ml
same,Radiolabel recovery,Liver [3],2.8 ugequiv
same,Radiolabel recovery,[4],17.24 ugequiv
same,t1/2 lambda z,Rattus norvegicus [5],9 h
same,Radiolabel recovery,[6],18.64 ugequiv
same,Cmax,Homo sapiens [7],67.4 ngequiv/ml
same,Radiolabel recovery,Stomach,0.67 ugequiv
same,Radiolabel recovery,[8],0.14 ugequiv
same,Radiolabel recovery,[9],0.79 ugequiv
same,Radiolabel recovery,[10],0.43 ugequiv
same,Radiolabel recovery,[11],8.47 ugequiv
same,Radiolabel recovery,Adrenal,0.33 ugequiv
same,beta t1/2,Cynomolgus monkey [12],121 h
same,Radiolabel recovery,Liver [13],19.89 ugequiv
same,Radiolabel recovery,[14],323.3 ugequiv
same,Radiolabel recovery,Heart,0.73 ugequiv
same,Radiolabel recovery,[15],3.22 ugequiv
same,Radiolabel recovery,[16],1.66 ugequiv
same,Radiolabel recovery,Lung,17.87 ugequiv
same,AUC,Homo sapiens [17],2537.1 ng.Eq.hr/ml
same,Radiolabel recovery,[18],0.96 ugequiv
same,Radiolabel recovery,[19],0.1 ugequiv
same,Radiolabel recovery,Small intestine,1.55 ugequiv
same,Radiolabel recovery,Cynomolgus monkey [20],90.7%
